Experimental findings from ChEMBL document CHEMBL1139923, “Biological evaluation of de-O-sulfonated analogs of salacinol, the role of sulfate anion in the side chain on the alpha-glucosidase inhibitory activity” (Bioorg Med Chem, 2007) are described below.

Usually IC50 stands for the concentration at which inhibition is half-maximal. Read a low IC50 as greater potency in that assay. For orientation: inhibition means how much of the control response was suppressed. A higher inhibition goes with a response far below the control.

The nature of assay [1]: Inhibition of rat intestinal sucrase. The method in brief:
(§1)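 Sucrose (74 mM in the substrate solution, 0.1 M maleate buffer) was the substrate for intestinal α-glucosidase. Test compound was added from a DMSO stock diluted in buffer (2.5% DMSO final) along with enzyme. The mixture ran 30 min at 37 °C and was halted by boiling for 2 min. Released glucose was quantified by the glucose-oxidase method.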

The nature of assay [2]: Inhibition of rat intestinal maltase. The method in brief: (§2)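 Intestinal α-glucosidase from the in vitro assay with maltose as substrate, 74 mM in the substrate solution. Compound was dissolved in DMSO and diluted in 0.1 M maleate buffer, giving 2.5% DMSO final. Substrate, compound and enzyme solutions were incubated at 37 °C for 30 min, stopped by 2 min in boiling water, and glucose was measured by glucose-oxidase.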

For assay [3], the species on record is Rattus norvegicus. The assay is described as follows: Inhibition of rat intestinal maltase at 1092 uM. The procedure, abridged: as §2
For assay [4], the species on record is Rattus norvegicus. The assay is described as follows: Inhibition of rat intestinal sucrase at 400 ug/ml. The procedure, abridged: as §1
The species entered for assay [5] is Rattus norvegicus. The assay is described as follows: Inhibition of rat intestinal maltase at 400 ug/ml. The procedure, abridged: as §2

Calls of active or inactive are those of the source. No cut-off for these calls is given here.

As for `O=S(=O)([O-])O[C@@H](CO)[C@H](O)C[S@+]1C[C@@H](O)[C@H](O)[C@H]1CO` [SALACINOL], the IC50 was 2.5 µM in assay [1] and 9.6 µM in assay [2].

With `OC[C@H](O)[C@H](O)C[S@@+]1C[C@H](O)[C@@H](O)[C@@H]1CO`, the IC50 in assay [1] and in assay [2] was over 1090 µM throughout. Moreover, the outcome in the assay filed under Rattus norvegicus [3] was inactive. For the same molecule, the inhibition in the assay filed under Rattus norvegicus [4] was determined as 48%.

For `O=S(=O)([O-])O[C@@H](CO)[C@H](O)C[S@@+]1C[C@H](O)[C@@H](O)[C@@H]1CO`, the inhibition in the assay listed under Rattus norvegicus [5] was 18%; in the assay filed under Rattus norvegicus [4], 21%. For the same molecule, the IC50 in assay [1] and in assay [2] was over 1200 µM each time.

As for `OC[C@@H]1[C@@H](O)[C@H](O)C[S@@+]1C[C@@H](O)[C@@H](O)CO` [listing 1 of 2 here], the values for the half-inhibitory concentration (IC50) in assay [1] and in assay [2] were 3.5 µM and 14 µM, respectively.

Consider `OC[C@@H]1[C@@H](O)[C@H](O)C[S@@+]1C[C@@H](O)[C@@H](O)CO` [listing 2 of 2 here], for which the results for the IC50 in assay [1] and in assay [2] were 3.7 µM and 15.6 µM, respectively.
